# High-throughput results: PubChem BioAssay, several laboratories
# Most compounds without a hit are left out; they make up all but 8.7% or so of the library.
# tolC growth inh: blocks growth of E. coli BW25113 tolC mutant; growth inhibition, % at 10 µM (by protocol); OD615; 65,000 tested, 2.2% active;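 active = growth inhibition at or above a cutoff equal to the mean over every tested compound plus 3 SD, cut at about 60% in these data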;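 note: growth measured after 20 h incubation at 37 °C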
#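 signal = optical density read at 615 nm | test system = E. coli ΔtolC::kan strain BW25113 | timing = 20 h compound exposure of bacteria at 37 °C | buffer or medium = LB medium plus 50 µg/mL kanamycin | compound dosing = 10 µM final, single dose | evaluation = % inhibition of E. coli growth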
# Pyk2 oligo antag: Pyk2 (human) oligomerization antagonism; Q14289; Q293 cells, Pyk2 FERM NanoBiT luminescence; active compounds read low; z-score (the deposit names both 25 µM and 10 µM); 99,000 tested, 0.83% active; AID 1347419;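 active = Z-score of -3 or lower, scaled per plate to the spread of control and sample wells; inactive = z-score above -3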;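 note: negative z-score means lost luminescence so less FERM oligomerization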
# Ecoli WT expand: E. coli BW25113 growth inhibition, expanded screen; growth inhibition, % at 100 µM; OD600 absorbance; 98,000 tested, 0.15% active; AID 710;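 active = growth inhibition above about 50% at one test dose, limit read from the data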;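 note: growth measured after 20 h incubation at 37 °C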
# PostGolgi yeast: growth inhibition of a yeast mutant, post-Golgi transport screen; post-Golgi transport phenotypic cell assay; inhibition, % at 10 µM; 98,000 tested, 0.9% active;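 note: yeast cells grown in 1536-well plates; yeast grown about 18 h at 30C before absorbance read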
# Cav3 T inh: human Cav3.2 channel inhibition, primary screen | B-score at 10 µM | Cav3.2-expressing cells, Fluo-4 calcium fluorescence FDSS; active compounds read low | O95180 | 100,000 tested, 4% active;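 active = single-dose well whose peak fluorescence ratio is a statistical outlier from its plate by either plate-standardised score or position-corrected B-score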
# PostGolgi ctrl: growth of the yeast control strain, post-Golgi counter-screen; efflux-deficient yeast background strain, growth absorbance A615, 16 h; inhibition, % at 10 µM; 98,000 tested, 5% active
# Numbers without * were called inactive; nt = not tested or not shown. Cut-off read from the data, not from the text of the source, unless noted: active = inhibition above about 30%; inactive = the rest.
SMILES,tolC growth inh,Pyk2 oligo antag,Ecoli WT expand,PostGolgi yeast,Cav3 T inh,PostGolgi ctrl
CCCCN(CC)S(=O)(=O)c1ccc(C(=O)Nc2nnc(COC)o2)cc1,88*,-0.79,5,3,-0.21,15
OCCNc1nc(Nc2ccccc2O)nc(N2CCCC2)n1,nt,nt,nt,nt,0.74,nt
CC(CCc1ccccc1)NS(=O)(=O)c1ccccc1 (configuration not stated),nt,0.39,-9,-9,-2.5,15
Cc1[nH]c2ccccc2c1Cc1nnc(SCc2ccccc2)o1,nt,nt,-17,11,-8.6*,35*
O=C1S/C(=C\c2ccc(N3CCOCC3)o2)C(=O)N1Cc1c(F)cccc1Cl,nt,0.47,-13,-4,-5.7*,15
CCCn1nnc(NC(=O)COc2ccc(C3CCCCC3)cc2)n1,100*,-0.67,2,3,-3.3,9
Cc1cccc(C)c1N1CCN(c2ccc3nnc(C(F)(F)F)n3n2)CC1,nt,-2.2,9,19,-0.86,48*
CCN(CC)Cc1nc2c(c(=O)[nH]1)C1(CCCCC1)Cc1ccccc1-2,29,-0.15,-6,4,-1.2,32*
Cc1nn(Cc2ccccc2)c2sc(C(=O)N3CCN(Cc4ccc5c(c4)OCO5)CC3)cc12,60,-0.03,-16,4,-4.3*,14
CC(C)CC(c1nnnn1Cc1ccco1)N1CCN(c2cccc(Cl)c2)CC1 (configuration not stated),9,-0.02,-11,-8,-2.5,40*
Cc1nn(-c2nc3ccccc3[nH]2)c(N)c1-c1ccc(Cl)cc1,nt,-1.8,-8,-2,-0.27,72*
CCCCCCCCCn1c2c(c(=N)c3c1CCC3)CCC2,nt,-0.85,nt,nt,-6.2*,nt
COc1cccc(-c2nc(N3CCN(c4ccccc4)CC3)c3ccccc3n2)c1O,nt,-0.46,-28,3,0.21,11
CCOc1ccc(NC(=O)N2CCC(c3ccc(C)cc3)C2)cc1 (configuration not stated),nt,-0.83,-1,-24,-0.35,36*
Cn1ncc(Br)c1C(=O)OCC(=O)Nc1nc(-c2ccccc2)cs1,nt,0.2,nt,nt,-1.6,nt
COc1ccc(-c2cc(C3CCN(c4ccc(C(C)=O)cc4[N+](=O)[O-])CC3)[nH]n2)cc1,nt,-3.2*,-11,21,-1.5,37*
COc1cccc2cc(C(=O)N3CCc4ccccc43)c(=O)oc12,-19,-3*,3,7,-0.54,15
CCOC(=O)c1[nH]c(Cc2[nH]c(C(=O)OCC)c(C)c2CCC(=O)OC)c(CCC(=O)OC)c1C,7,-1.6,0,-2,-8.4*,18
CC(=O)c1sc2nc(=O)c(C)nn2c1C,-27,-0.38,-5,26,-0.23,-1
COc1cc(CNc2ccccc2Oc2cc(=O)n(C)c(=O)n2C)cc(OC)c1OC,nt,0.36,3,0,-0.55,8
CC12CCC(C(=O)NCc3ccc4c(c3)OCO4)(C(=O)C1=O)C2(C)C (configuration not stated),nt,0.21,-1,2,0.39,5
CCc1ccc(CNC(=O)CN2C(=O)COc3ccccc32)cc1,6,-0.57,-7,3,-0.62,10
C=C(C)Cc1c(C)nc(-c2ccccc2)[nH]c1=O,-4,1.4,0,3,-0.086,4
Cn1c(=O)n(C)c2cc(NC(=O)CSc3nnc(-c4ccccc4O)n3-c3ccccc3)ccc21,4,1.2,-5,-6,0.021,2
CC(=O)CCc1c[nH]c2c(C(=O)O)cccc12,-12,0.65,-12,1,0.044,3
SMILES,tolC growth inh,Pyk2 oligo antag,Ecoli WT expand,PostGolgi yeast,Cav3 T inh,PostGolgi ctrl
CC(C)(C)/C(O)=C(/C#N)c1nc2ccccc2[nH]1,4,0.3,5,8,nt,11
CC(=O)N(Cc1ccc(F)cc1)C1=C(NCc2ccccc2)C(=O)c2ccccc2C1=O,nt,-2.7,-14,-4,-5.1*,27
Cc1cccc(-n2ncc3c(N4CCC5(CC4)OCCO5)ncnc32)c1,-12,nt,nt,nt,0.69,nt
O=S(=O)(c1ccccc1)c1nc(-c2ccco2)oc1NCCCn1ccnc1,3,0.56,23,-22,0.88,-6
O=c1c2c3c(sc2ncn1/N=C/c1ccc([N+](=O)[O-])o1)CCCC3,nt,-0.88,4,105*,0.085,60*
CCC1CCCCN1C(=O)CSc1nnc(-c2cccs2)o1 (configuration not stated),-3,-0.12,0,-5,0.11,7
N#Cc1c(NC(=O)CCN2C(=O)c3ccccc3C2=O)oc(-c2ccccc2)c1-c1ccccc1,41,0.38,-7,-4,-7.2*,14
CCCCc1c(O)nc(SCC(=O)Nc2ccc3c(c2)CCC3)[nH]c1=O,15,-0.58,-14,4,-5.7*,1
CC(C)COC(=O)c1ccc2c(c1O)C(=O)c1ccccc1C2=O,nt,0.32,-4,104*,0.33,23
CCCn1c(=O)c2ccccc2n2c(SCc3cc(=O)n4ccsc4n3)nnc12,-11,nt,nt,nt,nt,nt
CCOC(=O)/C=C1\SCC(=O)N1CC(=O)Nc1ccc2c(c1)CCC2,20,-0.74,-2,-4,-1,8
O=C(CSc1nnc(-c2ccco2)n1Cc1ccccc1)NCc1ccccc1,nt,-0.86,nt,nt,-0.34,nt
CCOc1cc(C(=S)N2CCCCC2)ccc1OS(=O)(=O)c1ccc(Cl)cc1,nt,-1,-22,10,-5*,23
COC(=O)c1cccc(N(C(=O)c2cnccn2)C(C(=O)NC2CCCCC2)c2cn(C)nc2C)c1 (configuration not stated),nt,1.8,3,4,1.1,-2
Cc1cc(C)n(-c2nnc(C)n2/N=C/c2cc(Br)ccc2OCc2ccccc2)n1,22,-1.1,7,0,-6.9*,29
CCNc1nc(NC(C)C)nc(N(C#N)CCOc2ccc(Cl)cc2Cl)n1,75*,-2.5,-11,10,-9.4*,39*
O=S(=O)(c1ccc(C2CCCCC2)cc1)N1CCCC1,nt,-1.6,0,-2,-1,8
CCOc1ccc(-c2c(C(=O)N/N=C/c3ccc(OC)cc3)nnn2-c2nonc2N)cc1,nt,1.3,nt,nt,nt,nt
CC(C(=O)Nc1ccccc1-c1ccccc1)N1CCN(C(=O)c2ccco2)CC1 (configuration not stated),6,nt,nt,nt,nt,nt
CN(C)S(=O)(=O)Oc1ccsc1C(=O)Nc1ccc(Cl)c(Cl)c1,nt,-1.6,-11,-3,0.46,45*
CCOC(=O)C1CCN(C(c2cccnc2)c2c(NC(=O)c3ccco3)sc(C)c2C)CC1 (configuration not stated),77*,0.73,-11,13,nt,26
O=C(NCc1ccco1)C(c1ccccc1)N(Cc1ccccc1)C(=O)Cn1nnc2ccccc21 (configuration not stated),nt,-4.1*,nt,nt,-0.033,nt
C/C(=N\NC(=O)c1cccc(Br)c1)c1ccc(Br)cc1,nt,0.15,-5,-9,0.1,2
CCCCOc1cccc(C(=O)NNC(=S)NC2CCCCC2)c1,nt,0.19,nt,nt,-5.8*,nt
